The source of these data is ChEMBL document CHEMBL5154764, “Development of small molecules that work cooperatively with ciprofloxacin to clear salmonella biofilms in a chronic gallbladder carriage model” (Eur J Med Chem, 2022).

The test system of assay [1] is Salmonella typhimurium. Briefly: Antibacterial activity against Salmonella typhimurium ATCC 14028 infected in 129X1/SvJ NRAMP +/+ mouse gallstone model assessed as log reduction in bacterial burden in gallblader at 4 mg/kg/day, ip administered from 5 to 15 consecutive days and measured on day 15. Format: functional, Salmonella enterica subsp. enterica serovar Typhimurium. As to conditions: time 10 day. The method, boiled down:
(§1)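 129X1/SvJ NRAMP+/+ mice given a lithogenic diet (chow plus 1% cholesterol, 0.5% cholic acid) for 8 weeks. Infected i.p. with ~10^3 CFU in 200 μL PBS. Treated daily i.p. on days 5–15 post-infection; vehicle 5% DMSO in PBS. Day 15: gallbladder, liver and spleen homogenized in 1 mL PBS, serially diluted and plated on LB agar (37 °C, 16 h) for CFU counts. One-way ANOVA with Tukey correction.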

Assay [2] concerns Salmonella typhimurium. Nature of the assay: Antibacterial activity against Salmonella typhimurium ATCC 14028 infected in 129X1/SvJ NRAMP +/+ mouse gallstone model assessed as reduction in bacterial burden in liver at 2 mg/kg/day, ip administered from 5 to 15 consecutive days and measured on day 15. Format: functional, organism-based. The conditions noted are these: Salmonella enterica subsp. enterica serovar Typhimurium, time 10.0 day. The method, boiled down: as §1

Assay [3] has as its system Salmonella typhimurium. Briefly: Antibacterial activity against Salmonella typhimurium ATCC 14028 infected in 129X1/SvJ NRAMP +/+ mouse gallstone model assessed as reduction in bacterial burden in spleen at 2 mg/kg/day, ip administered from 5 to 15 consecutive days and measured on day 15. It counts as functional, organism-based. As to conditions: Salmonella enterica subsp. enterica serovar Typhimurium, time 10.0 day. The method, boiled down:
as §1

Assay [4] has as its system Salmonella typhimurium. Nature of the assay: Antibiofilm activity against Salmonella typhimurium ATCC 14028 assessed as inhibition of biofilm formation incubated for 24 hrs by crystal violet staining based spectrophotometry. As to conditions: Salmonella enterica, ATCC 14028, 24 h. It counts as functional, organism-based, Salmonella enterica subsp. enterica serovar Typhimurium. The method, boiled down: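 LB overnight cultures (37 °C) set to OD600 0.8, diluted 1:100 into TSB diluted 1:20 in water. Compound at 0.2–100 μM or DMSO added at inoculation. Grown 24 h at 30 °C with nutation, washed, heat-fixed (60 °C, 1 h), stained with crystal violet, dye solubilized in acetic acid, read at 570 nm. IC50 from variable-slope fit of % biofilm vs log concentration. Mean ± SD of three biological replicates.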

Assay [5] concerns Salmonella typhimurium. Nature of the assay: Antibiofilm activity against Salmonella typhimurium ATCC 14028 assessed as biofilm dispersal effect incubated for 24 hrs by crystal violet staining based spectrophotometry. It counts as functional, organism-based, Salmonella enterica subsp. enterica serovar Typhimurium. As to conditions: Salmonella enterica, ATCC 14028, 24 h. The method, boiled down: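 Biofilms grown 24 h at 30 °C with nutation in TSB diluted 1:20, from 1:100-diluted LB overnight cultures set to OD600 0.8. Crystal violet staining, acetic acid solubilization, 570 nm read-out. EC50 from variable-slope fit of % biofilm remaining vs log concentration. Mean ± SD of three biological replicates.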

The test system of assay [6] is Salmonella typhimurium. Nature of the assay: Antibacterial activity against Salmonella typhimurium ATCC 14028 infected in 129X1/SvJ NRAMP +/+ mouse gallstone model assessed as log reduction in bacterial burden in gallblader at 5 mg/kg/day, ip administered for 5 to 15 consecutive days of post infection and measured on day 15 in presence of 1 mg/kg/day ciprofloxacin. Format: functional, Salmonella enterica subsp. enterica serovar Typhimurium. The conditions noted are these: time 10 day. The method, boiled down: as §1

Assay [7] deals with Salmonella typhimurium. Briefly: Antibacterial activity against Salmonella typhimurium ATCC 14028 infected in 129X1/SvJ NRAMP +/+ mouse gallstone model assessed as log reduction in bacterial burden in gallblader at 10 mg/kg/day, ip administered from 5 to 15 consecutive days and measured on day 15 in presence of 1 mg/kg/day ciprofloxacin. Format: functional, Salmonella enterica subsp. enterica serovar Typhimurium. As to conditions: time 10 day.

pEC50, pIC50: −log10 of the molar value. Activity calls are given as the source filed them. No cut-off for these calls is given here.

As for `O=C(O)c1cn(C2CC2)c2cc(N3CCNCC3)c(F)cc2c1=O` [CIPROFLOXACIN], the “log(activity)” value in the assay with Salmonella typhimurium [1] came to 3. In addition, the outcome in the assay on Salmonella typhimurium [2] and in the assay with Salmonella typhimurium [3] was Active.

Take `CN(Cc1ccsc1)CC1CCN(CCc2ccccc2F)CC1`: in the assay on Salmonella typhimurium [4], the pIC50 is 5.24. Besides, the pEC50 in the assay with Salmonella typhimurium [5] is 3.08. Moreover, the “log(activity)” value in the assay with Salmonella typhimurium [6] amounted to 2; in the assay on Salmonella typhimurium [7], 3.

By pIC50 is commonly meant the IC50 on a negative log10 scale, so that one unit is a factor of ten. The pEC50 is the EC50 on a negative log10 scale, so that one unit is a factor of ten.
